Measured values published in ChEMBL document CHEMBL1129608, “Phosphodiester amidates of allenic nucleoside analogues: anti-HIV activity and possible mechanism of action” (J Med Chem, 1996).

Key:
L1210 = assay: Compound was evaluated for the clonogenic assay with murine leukemia L1210 cells; assay type: functional; conditions: Mus musculus, read-out: ID50 (the source's name)
ATH-8 cell line [1] = assay: Compound was evaluated for the cytotoxicity in ATH8 cells; conditions: Homo sapiens
ATH-8 cell line [2] = assay: Compound was evaluated for the inhibition of replication and cytopathic effect of HIV-1 in ATH8 cells; assay type: functional, cell-based, Homo sapiens
In short: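 ATH8 (CD4+) cells, 2 × 10⁵, were exposed to HIV-1 LAI (500 TCID50) for 45 min and then cultured with compound. Total viable cells were counted on day 7. Percent protection was calculated as viable cells (infected plus drug minus infected alone) divided by (uninfected minus infected alone) × 100. Cytotoxicity was 100 × (1 − viable cells with drug / viable cells alone).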

[3] = Kinetic hydrolysis catalyzed by pig liver esterase at pH 1.2; assay type: ADME, Sus scrofa
[4] = Kinetic hydrolysis catalyzed by pig liver esterase at pH 9.8; assay type: ADME, Sus scrofa
L1210 (Mus musculus) = assay: Compound was evaluated for the inhibitory activity in a clonogenic assay with murine leukemia L1210 cells
[5] = Kinetic hydrolysis catalyzed by pig liver esterase at pH 7.4 and 37 degree C; assay type: ADME, Sus scrofa
In short: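 Substrate at 2.2 × 10⁻³ M in 0.02 M Na₂HPO₄, pH 7.4, with pig liver esterase (200 units per 1 mL), stirred at 37 °C. Aliquots were taken at set times and analysed by reverse-phase C18 HPLC (water–CH₃CN gradient) to follow loss of substrate and give the half-life.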

| SMILES | IC50 (L1210) [nM] | IC50 (ATH-8 cell line [1]) [nM] | EC50 (ATH-8 cell line [2]; Homo sapiens, ATH-8) [nM] | half-life [3] [h] | EC50 (ATH-8 cell line [2]; ath-8) [nM] | half-life [4] [h] | ID50 (L1210 (Mus musculus)) [nM] | half-life [5] [h] |
| --- | --- | --- | --- | --- | --- | --- | --- | --- |
| Nc1ncnc2c1ncn2C=C=CCO | 150000 | 3000 | 14000 | – | – | – | – | – |
| COC(=O)C(C)NP(=O)(OCC=C=Cn1cnc2c(N)ncnc21)Oc1ccccc1 (stereo in doubt; 2a) | – | – | – | 24.4 | 880 | 2.52 | > 300000 | 8.5 |
| COC(=O)C(C)NP(=O)(OCC=C=Cn1cnc2c(N)ncnc21)Oc1ccccc1 (stereo in doubt; 4a) | – | – | – | – | 210 | – | – | – |
